According to ChEMBL document CHEMBL1145100, “Structure-activity relationship of imidazo[1,2-a]pyridines as ligands for detecting beta-amyloid plaques in the brain” (J Med Chem, 2003):
pKi: −log10 of the molar value.

Target: Amyloid-beta precursor protein (Homo sapiens, UniProt P05067)
Assay: Inhibition constant against [125I]-7 (TZDM) binding to Amyloid beta 1-40 aggregates
In short: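 Abeta40 peptide aggregated at 0.5 mg/mL in pH 7.4 buffer (10 mM sodium phosphate, 1 mM EDTA), 37 °C for 36-42 h with shaking. Competition in 1 mL of 40% EtOH: fibrils 10-50 nM final, radiotracer 0.05 nM, inhibitors 10^-5 to 10^-10 M. Nonspecific binding with 2 µM thioflavin-T. Incubated 3 h at room temperature, then GF/B filtration with 10% ethanol washes and gamma counting. Ki from nonlinear regression.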

Amyloid-beta precursor protein, sequence (P05067 whole entry): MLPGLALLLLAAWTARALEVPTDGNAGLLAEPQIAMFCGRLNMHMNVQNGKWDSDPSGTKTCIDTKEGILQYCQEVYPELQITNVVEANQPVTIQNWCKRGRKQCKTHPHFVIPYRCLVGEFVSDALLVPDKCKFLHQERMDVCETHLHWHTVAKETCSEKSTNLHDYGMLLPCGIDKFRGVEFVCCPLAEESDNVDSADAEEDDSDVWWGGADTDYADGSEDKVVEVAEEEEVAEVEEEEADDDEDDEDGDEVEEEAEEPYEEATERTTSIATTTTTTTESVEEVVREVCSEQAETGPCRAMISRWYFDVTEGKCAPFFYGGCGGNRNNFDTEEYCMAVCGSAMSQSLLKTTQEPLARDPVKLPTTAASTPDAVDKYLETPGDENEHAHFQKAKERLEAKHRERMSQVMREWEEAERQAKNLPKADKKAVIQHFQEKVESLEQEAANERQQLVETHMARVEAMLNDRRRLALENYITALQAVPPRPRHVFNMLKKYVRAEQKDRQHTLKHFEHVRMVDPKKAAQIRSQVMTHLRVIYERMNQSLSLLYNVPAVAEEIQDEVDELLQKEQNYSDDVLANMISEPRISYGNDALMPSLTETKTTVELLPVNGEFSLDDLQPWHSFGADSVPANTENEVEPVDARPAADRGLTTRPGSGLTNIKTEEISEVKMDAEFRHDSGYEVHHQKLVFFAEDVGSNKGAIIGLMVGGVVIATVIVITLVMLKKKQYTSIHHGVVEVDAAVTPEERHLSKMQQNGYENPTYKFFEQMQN

pKi: 6.62
Structure (SMILES): Cc1ccc2nc(-c3ccc(N(C)C)cc3)cn2c1
